The source of these data is ChEMBL document CHEMBL1137681, “Design, synthesis and characterization of N9/N7-substituted 6-aminopurines as VEGF-R and EGF-R inhibitors” (Eur J Med Chem, 2009).

Activity calls are given as the source filed them. The rule behind the calls is not given here.

For assay [1], the target named is Epidermal growth factor receptor (Homo sapiens, UniProt P00533). Nature of the assay: Inhibition of EGFR.
Assay [2] concerns the target Casein kinase II subunit alpha (Homo sapiens) (UniProt P68400). In words: Inhibition of CK2alpha1. A digest of the protocol:
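Run in HEPES-NaOH pH 7.5 with MgCl2, MnCl2, orthovanadate, DTT, PEG20000 and 1% DMSO at 30 °C for 80 min. IC50 from 10 concentrations, singlicate.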

Assay [3] deals with T1, Serine/threonine-protein kinase PLK4 (Homo sapiens) (UniProt O00444).
T1 sequence (whole entry): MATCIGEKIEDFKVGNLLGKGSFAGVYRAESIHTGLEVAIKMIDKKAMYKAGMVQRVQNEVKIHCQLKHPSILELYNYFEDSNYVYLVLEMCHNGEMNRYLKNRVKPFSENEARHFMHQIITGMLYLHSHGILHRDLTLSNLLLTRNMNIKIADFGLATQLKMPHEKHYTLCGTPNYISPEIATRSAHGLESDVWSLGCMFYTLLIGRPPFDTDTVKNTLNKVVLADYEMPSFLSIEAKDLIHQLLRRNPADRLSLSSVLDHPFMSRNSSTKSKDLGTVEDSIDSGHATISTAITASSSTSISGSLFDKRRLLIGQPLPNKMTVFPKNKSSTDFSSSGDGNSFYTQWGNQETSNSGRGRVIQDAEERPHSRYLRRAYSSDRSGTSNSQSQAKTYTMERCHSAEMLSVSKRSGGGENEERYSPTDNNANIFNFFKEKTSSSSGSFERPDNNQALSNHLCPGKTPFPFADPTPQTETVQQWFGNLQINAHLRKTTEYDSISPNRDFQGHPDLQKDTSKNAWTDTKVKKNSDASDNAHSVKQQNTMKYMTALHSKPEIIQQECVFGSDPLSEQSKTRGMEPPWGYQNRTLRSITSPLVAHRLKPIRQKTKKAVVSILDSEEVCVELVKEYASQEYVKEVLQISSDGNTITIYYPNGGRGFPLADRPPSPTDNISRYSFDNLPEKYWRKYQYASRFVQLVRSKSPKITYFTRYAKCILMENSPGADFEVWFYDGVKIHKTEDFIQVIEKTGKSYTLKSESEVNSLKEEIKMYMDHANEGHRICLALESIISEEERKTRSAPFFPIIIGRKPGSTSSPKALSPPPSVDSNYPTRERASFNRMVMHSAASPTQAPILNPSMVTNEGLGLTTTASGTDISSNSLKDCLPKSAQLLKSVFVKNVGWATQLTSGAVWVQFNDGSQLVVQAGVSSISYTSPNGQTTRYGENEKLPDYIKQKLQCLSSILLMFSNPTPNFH
In words: Inhibition of SAK up to 100 uM.

Assay [4] has as its target T2, Aurora kinase A (Homo sapiens) (UniProt O14965).
T2 sequence (whole entry): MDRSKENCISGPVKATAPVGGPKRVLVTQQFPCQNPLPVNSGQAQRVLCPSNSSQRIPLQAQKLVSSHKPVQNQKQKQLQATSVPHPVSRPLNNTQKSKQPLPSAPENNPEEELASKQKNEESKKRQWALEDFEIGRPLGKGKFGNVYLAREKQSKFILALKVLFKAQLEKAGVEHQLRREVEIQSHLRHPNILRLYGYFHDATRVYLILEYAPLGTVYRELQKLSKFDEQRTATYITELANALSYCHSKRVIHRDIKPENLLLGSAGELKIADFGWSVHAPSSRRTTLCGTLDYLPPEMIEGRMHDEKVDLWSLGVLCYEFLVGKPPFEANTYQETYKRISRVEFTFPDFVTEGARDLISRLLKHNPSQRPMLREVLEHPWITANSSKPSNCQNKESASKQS
In words: Inhibition of Aurora A up to 100 uM. A digest of the protocol:
(§1)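 Buffer was HEPES-NaOH pH 7.5 with MgCl2, MnCl2, vanadate, DTT, PEG20000 and 1% DMSO. Run 80 min at 30 °C, quenched with 2% H3PO4, NaCl-washed, then scintillation-counted. IC50 fitted from 10 concentrations tested once each.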

Assay [5] concerns the target Receptor-type tyrosine-protein kinase FLT3 (Homo sapiens) (UniProt P36888). Nature of the assay: Inhibition of FLT3 up to 100 uM.
A further assay has as its target Aurora kinase B (Homo sapiens, UniProt Q96GD4). Nature of the assay: Inhibition of Aurora B. A digest of the protocol:
as §1

Assay [6] deals with Cyclin-dependent kinase 2 (Homo sapiens) (UniProt P24941). Nature of the assay: Inhibition of CDK2/cyclin A up to 100 uM. A digest of the protocol:
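Buffer was HEPES-NaOH pH 7.5 with MgCl2/MnCl2, vanadate, DTT, PEG20000 and 1% DMSO. Run 80 min at 30 °C, H3PO4 stop, NaCl wash, scintillation read-out. IC50 from 10 concentrations, singlicate.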

Assay [7] has as its target Vascular endothelial growth factor receptor 3 (Homo sapiens, UniProt P35916). In words: Inhibition of VEGFR3.
The target of assay [8] is Hepatocyte growth factor receptor (Homo sapiens) (UniProt P08581). Nature of the assay: Inhibition of MET up to 100 uM.
Hepatocyte growth factor receptor (Homo sapiens), sequence (P08581 whole entry): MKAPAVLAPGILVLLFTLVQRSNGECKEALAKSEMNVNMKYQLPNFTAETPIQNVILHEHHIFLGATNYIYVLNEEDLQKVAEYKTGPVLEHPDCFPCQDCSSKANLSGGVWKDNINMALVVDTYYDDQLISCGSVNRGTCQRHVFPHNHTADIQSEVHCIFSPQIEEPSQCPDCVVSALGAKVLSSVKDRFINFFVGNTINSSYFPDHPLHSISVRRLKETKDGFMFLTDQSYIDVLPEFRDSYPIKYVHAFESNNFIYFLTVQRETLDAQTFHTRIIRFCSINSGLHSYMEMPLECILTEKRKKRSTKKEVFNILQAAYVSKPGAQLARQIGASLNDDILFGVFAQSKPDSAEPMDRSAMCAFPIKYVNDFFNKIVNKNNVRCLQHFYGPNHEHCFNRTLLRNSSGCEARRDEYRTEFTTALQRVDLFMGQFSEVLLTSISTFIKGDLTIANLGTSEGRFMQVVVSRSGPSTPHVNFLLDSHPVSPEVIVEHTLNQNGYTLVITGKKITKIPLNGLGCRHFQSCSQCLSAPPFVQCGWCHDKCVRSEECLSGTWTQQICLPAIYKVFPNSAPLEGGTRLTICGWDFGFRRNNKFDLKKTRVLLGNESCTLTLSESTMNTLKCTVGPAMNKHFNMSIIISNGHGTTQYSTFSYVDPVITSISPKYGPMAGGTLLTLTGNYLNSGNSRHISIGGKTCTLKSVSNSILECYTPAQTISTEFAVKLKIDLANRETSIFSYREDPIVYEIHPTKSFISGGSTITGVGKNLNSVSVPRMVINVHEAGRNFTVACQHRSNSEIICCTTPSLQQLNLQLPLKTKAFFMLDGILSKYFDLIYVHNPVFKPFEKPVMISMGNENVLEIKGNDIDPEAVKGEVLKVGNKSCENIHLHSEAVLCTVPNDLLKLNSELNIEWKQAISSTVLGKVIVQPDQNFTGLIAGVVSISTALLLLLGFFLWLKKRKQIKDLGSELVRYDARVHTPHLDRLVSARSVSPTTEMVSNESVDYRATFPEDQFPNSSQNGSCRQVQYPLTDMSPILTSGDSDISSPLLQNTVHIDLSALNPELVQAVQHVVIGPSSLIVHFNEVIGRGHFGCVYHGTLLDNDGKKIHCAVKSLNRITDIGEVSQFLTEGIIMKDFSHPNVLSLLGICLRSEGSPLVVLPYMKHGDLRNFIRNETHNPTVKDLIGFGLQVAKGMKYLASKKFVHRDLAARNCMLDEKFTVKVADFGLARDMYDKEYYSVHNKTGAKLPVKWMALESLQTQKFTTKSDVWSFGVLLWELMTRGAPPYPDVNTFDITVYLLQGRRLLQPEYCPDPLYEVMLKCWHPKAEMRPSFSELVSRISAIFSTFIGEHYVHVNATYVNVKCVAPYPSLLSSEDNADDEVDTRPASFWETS

Receptor-type tyrosine-protein kinase FLT3 (Homo sapiens), sequence (P36888 whole entry): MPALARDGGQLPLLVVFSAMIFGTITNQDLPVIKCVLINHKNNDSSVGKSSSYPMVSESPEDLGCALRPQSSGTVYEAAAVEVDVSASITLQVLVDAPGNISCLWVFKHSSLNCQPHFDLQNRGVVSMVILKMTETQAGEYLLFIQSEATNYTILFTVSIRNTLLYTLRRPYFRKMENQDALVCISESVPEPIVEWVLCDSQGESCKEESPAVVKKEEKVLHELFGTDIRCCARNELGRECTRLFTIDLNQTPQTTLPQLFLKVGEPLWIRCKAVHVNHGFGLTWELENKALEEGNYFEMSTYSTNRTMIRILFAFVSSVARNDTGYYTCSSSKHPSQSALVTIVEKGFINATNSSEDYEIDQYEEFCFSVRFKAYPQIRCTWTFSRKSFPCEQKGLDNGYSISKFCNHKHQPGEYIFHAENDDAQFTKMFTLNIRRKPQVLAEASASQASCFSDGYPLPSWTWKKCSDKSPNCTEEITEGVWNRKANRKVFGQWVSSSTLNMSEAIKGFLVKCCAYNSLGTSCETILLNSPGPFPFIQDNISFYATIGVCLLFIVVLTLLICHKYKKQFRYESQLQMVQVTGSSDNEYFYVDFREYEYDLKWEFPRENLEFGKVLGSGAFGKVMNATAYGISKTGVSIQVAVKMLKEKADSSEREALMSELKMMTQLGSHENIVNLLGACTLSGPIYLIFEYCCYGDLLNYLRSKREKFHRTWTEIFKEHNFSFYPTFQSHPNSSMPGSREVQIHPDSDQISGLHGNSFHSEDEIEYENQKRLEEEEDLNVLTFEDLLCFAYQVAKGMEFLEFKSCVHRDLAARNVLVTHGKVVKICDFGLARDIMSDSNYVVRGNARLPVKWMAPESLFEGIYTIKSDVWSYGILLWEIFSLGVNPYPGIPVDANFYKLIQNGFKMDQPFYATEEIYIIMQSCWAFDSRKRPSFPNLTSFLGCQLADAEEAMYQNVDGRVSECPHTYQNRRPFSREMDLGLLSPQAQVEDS
Vascular endothelial growth factor receptor 3, sequence (P35916 whole entry): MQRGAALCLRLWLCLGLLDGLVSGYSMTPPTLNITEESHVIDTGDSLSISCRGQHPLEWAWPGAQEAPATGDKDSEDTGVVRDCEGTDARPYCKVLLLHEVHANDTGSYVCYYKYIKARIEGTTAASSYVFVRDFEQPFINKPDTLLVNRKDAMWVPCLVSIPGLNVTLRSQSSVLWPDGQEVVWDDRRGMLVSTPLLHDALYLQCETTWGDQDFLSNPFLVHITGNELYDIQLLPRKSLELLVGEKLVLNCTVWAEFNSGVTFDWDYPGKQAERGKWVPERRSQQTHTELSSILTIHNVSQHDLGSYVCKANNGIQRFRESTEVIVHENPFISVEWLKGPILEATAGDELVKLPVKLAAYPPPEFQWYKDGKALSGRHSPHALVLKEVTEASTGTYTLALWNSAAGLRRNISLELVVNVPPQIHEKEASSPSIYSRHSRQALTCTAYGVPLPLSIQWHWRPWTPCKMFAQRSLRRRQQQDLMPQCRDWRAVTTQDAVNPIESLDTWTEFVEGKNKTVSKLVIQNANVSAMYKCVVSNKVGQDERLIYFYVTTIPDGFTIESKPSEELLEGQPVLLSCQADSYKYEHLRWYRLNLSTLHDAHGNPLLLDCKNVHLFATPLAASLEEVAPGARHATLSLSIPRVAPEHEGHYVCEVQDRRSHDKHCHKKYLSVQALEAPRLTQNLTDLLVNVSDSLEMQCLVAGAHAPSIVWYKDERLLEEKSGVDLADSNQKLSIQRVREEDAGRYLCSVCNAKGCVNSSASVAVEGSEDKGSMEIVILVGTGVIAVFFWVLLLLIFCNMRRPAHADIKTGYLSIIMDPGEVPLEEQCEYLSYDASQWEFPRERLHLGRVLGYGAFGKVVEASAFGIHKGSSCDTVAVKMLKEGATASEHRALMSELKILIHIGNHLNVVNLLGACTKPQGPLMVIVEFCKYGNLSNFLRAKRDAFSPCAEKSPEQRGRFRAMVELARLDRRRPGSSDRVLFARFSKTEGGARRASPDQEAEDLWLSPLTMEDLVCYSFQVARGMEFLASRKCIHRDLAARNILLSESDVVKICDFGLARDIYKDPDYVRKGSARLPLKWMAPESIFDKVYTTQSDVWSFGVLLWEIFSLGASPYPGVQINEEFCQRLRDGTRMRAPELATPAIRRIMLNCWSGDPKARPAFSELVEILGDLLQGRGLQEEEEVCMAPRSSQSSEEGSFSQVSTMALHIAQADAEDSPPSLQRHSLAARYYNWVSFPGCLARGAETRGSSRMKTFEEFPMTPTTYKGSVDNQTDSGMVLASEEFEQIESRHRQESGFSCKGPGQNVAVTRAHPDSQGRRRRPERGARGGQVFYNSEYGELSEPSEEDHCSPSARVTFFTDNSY
Epidermal growth factor receptor, sequence (P00533 whole entry): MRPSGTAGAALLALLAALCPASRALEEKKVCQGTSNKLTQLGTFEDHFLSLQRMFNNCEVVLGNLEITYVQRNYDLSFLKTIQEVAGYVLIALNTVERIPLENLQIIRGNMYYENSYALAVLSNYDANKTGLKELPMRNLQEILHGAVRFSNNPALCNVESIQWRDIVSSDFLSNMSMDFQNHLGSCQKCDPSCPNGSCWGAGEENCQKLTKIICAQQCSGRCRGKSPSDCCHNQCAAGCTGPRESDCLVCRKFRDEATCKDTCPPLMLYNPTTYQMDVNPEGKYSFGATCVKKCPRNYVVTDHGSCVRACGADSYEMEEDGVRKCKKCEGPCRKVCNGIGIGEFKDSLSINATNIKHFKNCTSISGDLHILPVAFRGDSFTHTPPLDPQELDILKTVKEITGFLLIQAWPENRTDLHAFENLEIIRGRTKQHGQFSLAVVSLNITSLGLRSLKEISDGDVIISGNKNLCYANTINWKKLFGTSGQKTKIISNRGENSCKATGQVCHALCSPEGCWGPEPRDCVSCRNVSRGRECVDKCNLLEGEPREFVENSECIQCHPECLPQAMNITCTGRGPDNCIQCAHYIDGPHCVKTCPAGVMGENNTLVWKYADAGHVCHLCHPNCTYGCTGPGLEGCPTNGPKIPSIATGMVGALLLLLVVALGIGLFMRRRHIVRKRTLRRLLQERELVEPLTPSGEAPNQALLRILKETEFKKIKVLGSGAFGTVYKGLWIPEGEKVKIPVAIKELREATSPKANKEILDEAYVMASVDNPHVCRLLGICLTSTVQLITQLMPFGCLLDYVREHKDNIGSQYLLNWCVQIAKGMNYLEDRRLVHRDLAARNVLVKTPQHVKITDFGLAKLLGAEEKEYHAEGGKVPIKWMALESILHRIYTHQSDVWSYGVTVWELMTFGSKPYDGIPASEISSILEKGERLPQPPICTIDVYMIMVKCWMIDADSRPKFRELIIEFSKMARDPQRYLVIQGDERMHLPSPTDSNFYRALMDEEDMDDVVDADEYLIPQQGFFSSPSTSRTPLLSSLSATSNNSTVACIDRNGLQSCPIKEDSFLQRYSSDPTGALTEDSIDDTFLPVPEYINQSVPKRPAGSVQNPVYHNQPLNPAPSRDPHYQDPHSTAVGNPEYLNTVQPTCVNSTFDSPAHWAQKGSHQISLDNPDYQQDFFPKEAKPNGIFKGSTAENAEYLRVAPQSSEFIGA

On to `Nc1ncnc2c1ncn2CC(=O)c1cccnc1`, for which, in assay [1], the IC50 (as a rule, the concentration needed to halve the response being measured) is 93 µM. The inhibition result (in assay [2]; in assay [3]; in assay [4]; in assay [5]; at Aurora kinase B; in [6]) was “inactive” throughout. For the same compound, the inhibition result in assay [7] and in assay [8] was “inactive” in each case.
For `CN(C)c1ncnc2c1ncn2CC(=O)c1c[nH]c2ccccc12`, the inhibition entry (in assay [1]; in assay [2]; in assay [3]; in [4]; in assay [5]; at Aurora kinase B) was “inactive” in each case. The inhibition result in [6], in assay [7] and in [8] was “inactive” throughout.
On to `Nc1ncnc2ncn(CC(=O)c3ccccc3)c12`, for which the inhibition entry (in assay [2]; in assay [3]; in [4]; in [5]; on Aurora kinase B; in assay [6]) was “inactive” throughout. Moreover, the inhibition result in [8] was “inactive”.
With `COc1ncnc2ncn(CC(=O)c3ccccc3)c12`, the inhibition entry (in [1]; in assay [2]; in assay [3]; in [4]; in assay [5]; at Aurora kinase B) was “inactive” throughout. The inhibition entry in [6], in [7] and in assay [8] was “inactive” in each case.
In assay [1], `Nc1ncnc2c1ncn2CC(=O)c1ccccn1` displayed an IC50 of 89 µM. The inhibition entry (in assay [2]; in assay [3]; in [4]; in [5]; on Aurora kinase B; in [6]) was “inactive” in each case. Besides, the inhibition result in [7] and in assay [8] was “inactive” in each case.
Turning to `COc1ncnc2c1ncn2CC(=O)c1ccccc1`, the inhibition entry (in assay [1]; in assay [2]; in [3]; in assay [4]; in assay [5]; at Aurora kinase B) was “inactive” throughout. Besides, the inhibition result in assay [6] and in [8] was “inactive” throughout. In [7], this compound had a concentration for half-maximal inhibition (IC50) of 45 µM.
`Nc1ncnc2c1ncn2CC(=O)c1ccccc1`: it took 75 µM to reach half-maximal inhibition in assay [1] (IC50). For the same compound, the inhibition entry (in assay [2]; in assay [3]; in assay [4]; in assay [5]; on Aurora kinase B; in assay [6]) was “inactive” in each case. Besides, the inhibition result in assay [7] and in assay [8] was “inactive” in each case.
For the compound `Nc1ncnc2ncn(CC(=O)c3c[nH]c4ccccc34)c12`, the inhibition entry (in assay [2]; in [3]; in assay [4]; in [5]; on Aurora kinase B; in assay [6]) was “inactive” in each case. Moreover, the inhibition result in assay [7] and in assay [8] was “inactive” in each case.
Take `Nc1ncnc2c1ncn2CC(=O)c1c[nH]c2ccccc12`: the IC50 in assay [1] stood at 35 µM; at Aurora kinase B it was 69 µM. The inhibition entry in assay [2], in assay [3], in [4], in [5], in assay [6] and in assay [7] was “inactive” each time. Besides, in [8], the inhibition result was “inactive”.
